Reference: PubChem BioAssay
Calls of active or inactive are those of the source. Unless noted, no stated cut-off is given here; in the data, active means inhibition above about 30%; inactive means the rest.

What was measured:
[1] = Her2 expression decrease, cell viability multiplex – SKBR3 breast tumor cells, AlphaScreen, ATP viability, primary screen (AID 461;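 active means Her2 level under about 52% in both replicate screens, with viability over 70% of control, limit read from the data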;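 on Her2 level: lower value means less Her2 protein in the cells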;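 on viability: percent of carrier control wells set as 100% viability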); conditions: SKBR3 Her2 protein level, 18-24 h, measured here: SKBR3 viability, ATP luminescence, at 10 µM
[2] = target: Receptor tyrosine-protein kinase erbB-2 (Homo sapiens) (UniProt P04626); test: as above; conditions: 18-24 h, at 10 µM, stronger effect = lower value
[3] = reduced viability of SK-BR-3 breast cancer cells – cell-based, 24 h, human, pilot screen (AID 572;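 active means viability at or below 10% of carrier control in both of two separate runs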;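 further: compound exposure lasted between 18 and 24 h rather than exactly 24 h; 100% = carrier-treated control wells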); conditions: SK-BR-3 viability, CellTiter-Glo luminescence, at 10 µM, stronger effect = lower value
[4] = HUVEC growth inhibition – cell-based, human, primary screen (AID 575;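 active means viability at or below 30% in both replicate assays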;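 further: 100% = median of untreated cell wells with 0.1% DMSO on each plate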); conditions: HUVEC proliferation, CellTiter-Glo luminescence, 72 h; at 10 µM; stronger effect = lower value
Outline: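 System – primary HUVEC, no more than 12 passages · Medium – Low-serum (2% FBS) EBM, supplemented · Times – 72 h exposure, 37 °C, 5% CO2, 30 min RT equilibration · Measured by – luminescent ATP assay · Read-out – % viability relative to median vehicle-well signal on each plate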

[5] = H69AR cell proliferation blockers – human, duplicate replicates, primary screen (AID 580;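 active means viability at or under a set limit in both replicates, limit being median viability minus 3 SD, cut at about 48% in these data, passing the limit was not always enough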;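 further: 100% = mean luminescence of untreated wells and 0% = no signal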); conditions: H69AR lung tumor cells viability, ATP luminescence, 72 h; at 10 µM; stronger effect = lower value
[6] = MRP1 drug-resistance reversers in H69AR cells – cell-based, doxorubicin co-treatment, pilot screen (AID 601;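 active means viability loss from added drug above about 55%, and viability with drug at most 40%, in both replicates, limit read from the data, passing the limit was not always enough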); conditions: CellTiter-Glo, 72 h, at 10 µM; for differential viability (reversal): stronger effect = higher value
[7] = yeast transport mutant growth inhibition pilot in 384-well plates, post-Golgi transport modulator project (AID 636; in the data active means inhibition above about 31%); conditions: absorbance 615 nm, about 18 h, stronger effect = higher value
[8] = growth suppression of yeast trafficking mutant, preliminary HTS, modulators of trafficking downstream of Golgi apparatus project, 1536-format plate, OD 615 nm (AID 637); conditions: yeast transport mutant growth, absorbance 615 nm, 18 h; stronger effect = higher value
[9] = H69AR cells + 2 uM doxorubicin, measured here: viability with 2 uM doxorubicin, stronger effect = lower value
[10] = H69AR cells, compound alone cytotoxicity

Chain of Receptor tyrosine-protein kinase erbB-2 (Homo sapiens) (P04626 whole entry, looked up): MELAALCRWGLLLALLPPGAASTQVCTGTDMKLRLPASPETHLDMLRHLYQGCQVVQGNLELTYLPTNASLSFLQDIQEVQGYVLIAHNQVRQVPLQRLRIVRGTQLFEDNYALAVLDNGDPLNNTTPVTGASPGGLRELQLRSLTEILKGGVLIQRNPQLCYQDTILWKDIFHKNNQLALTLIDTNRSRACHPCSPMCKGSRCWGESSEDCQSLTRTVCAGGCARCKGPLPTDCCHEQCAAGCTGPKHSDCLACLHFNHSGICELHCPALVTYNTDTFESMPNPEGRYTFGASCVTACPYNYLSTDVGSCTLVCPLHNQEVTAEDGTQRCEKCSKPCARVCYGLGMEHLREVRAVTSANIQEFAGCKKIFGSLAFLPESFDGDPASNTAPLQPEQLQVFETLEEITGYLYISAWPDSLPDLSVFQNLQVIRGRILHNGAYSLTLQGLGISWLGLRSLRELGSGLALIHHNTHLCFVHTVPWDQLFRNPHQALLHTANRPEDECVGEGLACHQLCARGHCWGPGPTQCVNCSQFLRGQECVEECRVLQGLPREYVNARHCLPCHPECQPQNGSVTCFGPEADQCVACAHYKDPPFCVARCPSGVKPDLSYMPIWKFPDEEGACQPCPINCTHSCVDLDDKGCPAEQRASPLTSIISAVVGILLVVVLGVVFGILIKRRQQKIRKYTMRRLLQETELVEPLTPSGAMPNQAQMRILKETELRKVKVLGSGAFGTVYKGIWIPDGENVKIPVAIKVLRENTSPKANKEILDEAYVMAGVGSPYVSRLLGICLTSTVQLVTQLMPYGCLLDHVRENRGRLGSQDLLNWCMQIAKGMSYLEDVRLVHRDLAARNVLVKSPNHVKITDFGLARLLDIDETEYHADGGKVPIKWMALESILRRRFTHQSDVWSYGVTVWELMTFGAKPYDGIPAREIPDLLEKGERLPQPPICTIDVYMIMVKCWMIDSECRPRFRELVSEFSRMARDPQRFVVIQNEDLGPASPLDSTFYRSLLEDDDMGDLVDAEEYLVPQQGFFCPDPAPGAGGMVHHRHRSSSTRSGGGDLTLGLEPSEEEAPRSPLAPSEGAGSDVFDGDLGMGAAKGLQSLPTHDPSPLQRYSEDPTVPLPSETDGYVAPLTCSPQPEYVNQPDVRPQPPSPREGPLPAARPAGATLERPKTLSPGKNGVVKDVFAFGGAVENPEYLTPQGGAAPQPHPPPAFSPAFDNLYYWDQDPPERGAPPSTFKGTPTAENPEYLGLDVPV

Cc1ccc2c(c1)NC(=O)C(CC(=O)NCCN(CC(C)C)CC(C)C)O2 (stereo not given)
viability [1]: 88% | Her2 level [2]: 93% (inactive) | viability [3]: 88% (inactive) | viability [4]: 87.3% (inactive) | viability [5]: 91.6% (inactive) | differential viability (reversal) ([6]; H69AR cells + 2 uM doxorubicin): 5.71% (inactive) | viability [6, 9]: 85.8% | viability [6, 10]: 91.6% | inhibition [7]: 2.13% (inactive) | inhibition [8]: -3.28% (inactive)

CC(C)OC(=O)CSc1nnc(-c2ccc(C(C)(C)C)cc2)n1N
viability [1]: 93% | Her2 level [2]: 108% (inactive) | viability [3]: 93% (inactive) | viability [4]: 86.7% (inactive) | viability [5]: 88.4% (inactive) | differential viability (reversal) ([6]; H69AR cells + 2 uM doxorubicin): 5.61% (inactive) | viability [6, 9]: 82.8% | viability [6, 10]: 88.4% | inhibition [7]: -2.6% (inactive) | inhibition [8]: -12.7% (inactive)

Nn1c(CSc2nc3ccccc3o2)nnc1CSc1nc2ccccc2o1
viability [1]: 86% | Her2 level [2]: 94.5% (inactive) | viability [3]: 86% (inactive) | viability [4]: 115% (inactive) | viability [5]: 103% (inactive) | differential viability (reversal) ([6]; H69AR cells + 2 uM doxorubicin): 24.1% (inactive) | viability [6, 9]: 78.6% | viability [6, 10]: 103% | inhibition [7]: -4.4% (inactive) | inhibition [8]: -1.8% (inactive)

COc1ccc(S(=O)(=O)N2CCCC(C(=O)N3CCCCCC3)C2)cc1 (stereo not given)
viability [1]: 102% | Her2 level [2]: 80% (inactive) | viability [3]: 102% (inactive) | viability [4]: 100% (inactive) | viability [5]: 88.2% (inactive) | differential viability (reversal) ([6]; H69AR cells + 2 uM doxorubicin): -3.65% (inactive) | viability [6, 9]: 91.9% | viability [6, 10]: 88.2% | inhibition [7]: -5% (inactive) | inhibition [8]: 2% (inactive)

O=C(c1ccc2c(c1)c(=O)oc1ccccc12)N1CCCCC1
viability [1]: 109% | Her2 level [2]: 86% (inactive) | viability [3]: 109% (inactive) | viability [4]: 98.6% (inactive) | viability [5]: 101% (inactive) | differential viability (reversal) ([6]; H69AR cells + 2 uM doxorubicin): 14.1% (inactive) | viability [6, 9]: 87.3% | viability [6, 10]: 101% | inhibition [7]: -2.11% (inactive) | inhibition [8]: 3.17% (inactive)

COC(=O)CC1C(=O)NCCN1C(=O)NC1CCCCC1 (stereo not given)
viability [1]: 94% | Her2 level [2]: 114% (inactive) | viability [3]: 94% (inactive) | viability [4]: 104% (inactive) | viability [5]: 98.8% (inactive) | differential viability (reversal) ([6]; H69AR cells + 2 uM doxorubicin): 7.06% (inactive) | viability [6, 9]: 91.7% | viability [6, 10]: 98.8% | inhibition [7]: -9.59% (inactive) | inhibition [8]: -6.98% (inactive)

O=S(=O)(c1ccc2ccccc2c1)N(CC(O)CN1CCOCC1)c1ccccc1 (stereo not given)
viability [1]: 87% | Her2 level [2]: 75.5% (inactive) | viability [3]: 87% (inactive) | viability [4]: 83.9% (inactive) | viability [5]: 100% (inactive) | differential viability (reversal) ([6]; H69AR cells + 2 uM doxorubicin): 19% (inactive) | viability [6, 9]: 81% | viability [6, 10]: 100% | inhibition [7]: -5.87% (inactive) | inhibition [8]: -1.13% (inactive)

O=C(c1ccco1)N(Cc1cc2ccccc2[nH]c1=O)C1CCCCC1
viability [1]: 98.5% | Her2 level [2]: 103% (inactive) | viability [3]: 98.5% (inactive) | viability [4]: 91.7% (inactive) | viability [5]: 95% (inactive) | differential viability (reversal) ([6]; H69AR cells + 2 uM doxorubicin): 12.9% (inactive) | viability [6, 9]: 82.1% | viability [6, 10]: 95% | inhibition [7]: 0.39% (inactive) | inhibition [8]: -6.35% (inactive)
